Measured values reported in ChEMBL document CHEMBL5661979, “Pharmacological inhibition of BMK1 suppresses tumor growth through promyelocytic leukemia protein” (Cancer Cell, 2010).

Assays:
eIF-2-alpha kinase GCN2 = eIF-2-alpha kinase GCN2 (Homo sapiens, UniProt Q9P2K8); assay: Inhibition of GCN2 in human HeLa cells lysate pre incubated for 15 mins followed by ATP acyl phosphate probe addition and measured after 10 mins by LC-MS/MS analysis; assay type: subcellular
[1] = Inhibition of CK1g1/g2/g3 in human HeLa cells lysate at 10 uM pre incubated for 15 mins followed by ADP acyl phosphate probe addition and measured after 10 mins by LC-MS/MS analysis relative to control; conditions: 25 min, condition cancer
[2] = biological target: Cyclin-dependent kinase 5 (Homo sapiens, UniProt Q00535); assay: Inhibition of CDK5 in human HeLa cells lysate pre incubated for 15 mins followed by ATP acyl phosphate probe addition and measured after 10 mins by LC-MS/MS analysis; assay type: subcellular
Cyclin-dependent kinase 5, sequence (Q00535 whole entry, the tested form may be a part): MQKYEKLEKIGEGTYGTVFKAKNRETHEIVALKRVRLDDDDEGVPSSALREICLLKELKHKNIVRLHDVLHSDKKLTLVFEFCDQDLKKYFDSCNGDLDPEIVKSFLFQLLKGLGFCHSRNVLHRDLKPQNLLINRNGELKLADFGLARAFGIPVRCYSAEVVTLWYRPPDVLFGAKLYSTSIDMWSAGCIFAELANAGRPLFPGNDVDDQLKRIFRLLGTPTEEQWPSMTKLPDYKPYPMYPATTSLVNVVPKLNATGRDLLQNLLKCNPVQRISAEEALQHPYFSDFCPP
Procedure, shortened: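 KiNativ profiling in HeLa lysate (5 mg/mL total protein). Lysate incubated 15 min with inhibitor at 50, 10, 2, 0.8 or 0 μM. ATP or ADP acylphosphate probe then added (5 μM final) and reacted 10 min. Reaction stopped with urea and analysed by targeted MS, using up to four fragment ions per kinase peptide-probe conjugate. % inhibition taken against untreated lysate. Run in duplicate.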

[3] = biological target: Serine/threonine-protein kinase Sgk1 (Homo sapiens, UniProt O00141); assay: Inhibition of SGK1 in human HeLa cells lysate pre incubated for 15 mins followed by ADP acyl phosphate probe addition and measured after 10 mins by LC-MS/MS analysis; assay type: subcellular
Serine/threonine-protein kinase Sgk1, sequence (O00141 whole entry): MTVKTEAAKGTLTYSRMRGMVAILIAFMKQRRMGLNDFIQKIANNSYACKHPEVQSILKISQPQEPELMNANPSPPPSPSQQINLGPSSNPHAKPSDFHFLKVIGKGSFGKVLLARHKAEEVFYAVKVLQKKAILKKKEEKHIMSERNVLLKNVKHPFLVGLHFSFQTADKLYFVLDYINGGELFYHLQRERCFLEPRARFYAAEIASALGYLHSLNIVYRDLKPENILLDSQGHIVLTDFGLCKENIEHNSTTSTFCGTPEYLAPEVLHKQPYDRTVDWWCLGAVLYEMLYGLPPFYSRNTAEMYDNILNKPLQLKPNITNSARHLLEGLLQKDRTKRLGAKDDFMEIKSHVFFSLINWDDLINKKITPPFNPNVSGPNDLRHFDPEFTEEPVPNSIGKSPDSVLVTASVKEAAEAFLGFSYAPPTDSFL

AMPK alpha1/alpha2 = AMPK alpha1/alpha2 (Homo sapiens, UniProt P54646+Q13131); assay: Inhibition of AMPKalpha1/2 in human HeLa cells lysate at 2 uM pre incubated for 15 mins followed by ATP acyl phosphate probe addition and measured after 10 mins by LC-MS/MS analysis relative to control; assay type: subcellular; conditions: time 25.0 min
AMPK alpha1/alpha2, sequence (P54646 whole entry, looked up, the tested form may be a part): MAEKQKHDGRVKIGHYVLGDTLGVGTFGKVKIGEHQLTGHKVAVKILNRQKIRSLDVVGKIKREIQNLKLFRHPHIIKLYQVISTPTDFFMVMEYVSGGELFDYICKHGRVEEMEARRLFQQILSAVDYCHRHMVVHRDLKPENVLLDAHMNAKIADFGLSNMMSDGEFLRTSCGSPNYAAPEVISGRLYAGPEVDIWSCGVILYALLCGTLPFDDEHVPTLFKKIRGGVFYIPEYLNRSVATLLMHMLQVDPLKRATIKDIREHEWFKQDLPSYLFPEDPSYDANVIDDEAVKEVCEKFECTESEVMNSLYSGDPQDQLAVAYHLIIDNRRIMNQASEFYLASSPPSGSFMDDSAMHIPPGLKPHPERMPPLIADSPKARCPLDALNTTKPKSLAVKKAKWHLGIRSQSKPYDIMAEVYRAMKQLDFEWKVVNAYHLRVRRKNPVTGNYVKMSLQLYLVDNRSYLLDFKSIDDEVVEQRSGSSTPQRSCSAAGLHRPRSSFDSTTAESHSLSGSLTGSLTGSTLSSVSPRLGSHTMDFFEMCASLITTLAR
AMPK alpha1/alpha2, sequence (Q13131 whole entry, looked up, the tested form may be a part): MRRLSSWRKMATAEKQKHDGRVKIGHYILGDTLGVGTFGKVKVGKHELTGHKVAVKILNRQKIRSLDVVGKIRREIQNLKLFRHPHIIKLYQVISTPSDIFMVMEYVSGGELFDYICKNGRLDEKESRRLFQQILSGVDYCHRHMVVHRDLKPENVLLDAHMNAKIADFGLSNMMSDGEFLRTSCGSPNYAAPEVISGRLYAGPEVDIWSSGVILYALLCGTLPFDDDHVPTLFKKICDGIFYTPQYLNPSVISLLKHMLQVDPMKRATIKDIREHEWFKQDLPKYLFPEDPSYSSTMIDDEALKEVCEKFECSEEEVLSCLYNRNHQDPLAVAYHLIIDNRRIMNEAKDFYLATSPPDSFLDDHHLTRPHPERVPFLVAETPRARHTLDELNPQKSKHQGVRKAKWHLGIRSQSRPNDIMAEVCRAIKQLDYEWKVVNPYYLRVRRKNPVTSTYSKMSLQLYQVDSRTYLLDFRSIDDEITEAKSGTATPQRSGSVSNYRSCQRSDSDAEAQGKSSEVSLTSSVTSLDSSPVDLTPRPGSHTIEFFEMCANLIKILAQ
Procedure, shortened: (§1)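 HeLa cell lysates (5 mg/mL total protein) were preincubated with inhibitor at 0, 0.8, 2, 10 or 50 μM for 15 min. ATP or ADP acylphosphate probe was then added (5 μM final) for 10 min, and reactions were stopped with urea. Up to four fragment ions per kinase probe-peptide were quantified by targeted MS. % inhibition was taken relative to untreated lysate. Run in duplicate.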

[4] = biological target: Casein kinase I isoform alpha (Homo sapiens, UniProt P48729); assay: Inhibition of CK1alpha in human HeLa cells lysate at 50 uM pre incubated for 15 mins followed by ATP acyl phosphate probe addition and measured after 10 mins by LC-MS/MS analysis relative to control; assay type: subcellular; conditions: time 25.0 min
Casein kinase I isoform alpha, sequence (P48729 2-337 limits assumed): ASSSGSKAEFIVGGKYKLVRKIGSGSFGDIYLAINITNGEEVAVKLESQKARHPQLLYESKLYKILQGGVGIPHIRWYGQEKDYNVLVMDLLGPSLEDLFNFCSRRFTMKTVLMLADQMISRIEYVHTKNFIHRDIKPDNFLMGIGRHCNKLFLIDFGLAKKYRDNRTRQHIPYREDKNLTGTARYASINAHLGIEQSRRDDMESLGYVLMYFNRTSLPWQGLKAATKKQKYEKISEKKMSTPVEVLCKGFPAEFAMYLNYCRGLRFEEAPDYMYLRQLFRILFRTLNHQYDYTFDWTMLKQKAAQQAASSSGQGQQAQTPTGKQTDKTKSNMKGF

[5] = Inhibition of CK1g1/g2/g3 in human HeLa cells lysate at 2 uM pre incubated for 15 mins followed by ADP acyl phosphate probe addition and measured after 10 mins by LC-MS/MS analysis relative to control; conditions: 25 min, condition cancer
[6] = biological target: T1, Phosphatidylinositol 5-phosphate 4-kinase type-2 gamma (Homo sapiens) (UniProt Q8TBX8); assay: Inhibition of PIP5K2C LIP2 site in human HeLa cells lysate at 2 uM pre incubated for 15 mins followed by ATP acyl phosphate probe addition and measured after 10 mins by LC-MS/MS analysis relative to control; assay type: subcellular; conditions: time 25.0 min
T1 sequence (whole entry): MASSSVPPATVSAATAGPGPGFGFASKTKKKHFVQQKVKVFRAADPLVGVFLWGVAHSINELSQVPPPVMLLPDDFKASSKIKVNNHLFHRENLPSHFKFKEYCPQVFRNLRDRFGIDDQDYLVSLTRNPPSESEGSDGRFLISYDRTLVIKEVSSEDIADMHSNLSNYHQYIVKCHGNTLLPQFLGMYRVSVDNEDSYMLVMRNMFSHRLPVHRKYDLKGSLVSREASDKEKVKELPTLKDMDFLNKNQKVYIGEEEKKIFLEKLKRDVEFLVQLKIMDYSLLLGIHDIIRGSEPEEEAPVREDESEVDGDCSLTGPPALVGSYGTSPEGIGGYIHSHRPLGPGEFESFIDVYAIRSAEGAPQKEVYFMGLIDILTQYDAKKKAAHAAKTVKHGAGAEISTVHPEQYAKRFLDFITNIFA

[7] = biological target: Microtubule-associated serine/threonine-protein kinase 3 (Homo sapiens, UniProt O60307); assay: Inhibition of MAST3 in human HeLa cells lysate pre incubated for 15 mins followed by ATP acyl phosphate probe addition and measured after 10 mins by LC-MS/MS analysis; assay type: subcellular
RPS6KA1/RPS6KA2/RPS6KA3 = RPS6KA1/RPS6KA2/RPS6KA3 (Homo sapiens, UniProt P51812+Q15349+Q15418); assay: Inhibition of RSK1/2/3 in human HeLa cells lysate at 50 uM pre incubated for 15 mins followed by ADP acyl phosphate probe addition and measured after 10 mins by LC-MS/MS analysis relative to control; assay type: subcellular; conditions: time 25.0 min
[8] = biological target: Cyclin-dependent kinase 12 (Homo sapiens, UniProt Q9NYV4); assay: Inhibition of CRK7 in human HeLa cells lysate at 2 uM pre incubated for 15 mins followed by ADP acyl phosphate probe addition and measured after 10 mins by LC-MS/MS analysis relative to control; assay type: subcellular; conditions: time 25.0 min
Cyclin-dependent kinase 12, sequence (Q9NYV4 whole entry, looked up): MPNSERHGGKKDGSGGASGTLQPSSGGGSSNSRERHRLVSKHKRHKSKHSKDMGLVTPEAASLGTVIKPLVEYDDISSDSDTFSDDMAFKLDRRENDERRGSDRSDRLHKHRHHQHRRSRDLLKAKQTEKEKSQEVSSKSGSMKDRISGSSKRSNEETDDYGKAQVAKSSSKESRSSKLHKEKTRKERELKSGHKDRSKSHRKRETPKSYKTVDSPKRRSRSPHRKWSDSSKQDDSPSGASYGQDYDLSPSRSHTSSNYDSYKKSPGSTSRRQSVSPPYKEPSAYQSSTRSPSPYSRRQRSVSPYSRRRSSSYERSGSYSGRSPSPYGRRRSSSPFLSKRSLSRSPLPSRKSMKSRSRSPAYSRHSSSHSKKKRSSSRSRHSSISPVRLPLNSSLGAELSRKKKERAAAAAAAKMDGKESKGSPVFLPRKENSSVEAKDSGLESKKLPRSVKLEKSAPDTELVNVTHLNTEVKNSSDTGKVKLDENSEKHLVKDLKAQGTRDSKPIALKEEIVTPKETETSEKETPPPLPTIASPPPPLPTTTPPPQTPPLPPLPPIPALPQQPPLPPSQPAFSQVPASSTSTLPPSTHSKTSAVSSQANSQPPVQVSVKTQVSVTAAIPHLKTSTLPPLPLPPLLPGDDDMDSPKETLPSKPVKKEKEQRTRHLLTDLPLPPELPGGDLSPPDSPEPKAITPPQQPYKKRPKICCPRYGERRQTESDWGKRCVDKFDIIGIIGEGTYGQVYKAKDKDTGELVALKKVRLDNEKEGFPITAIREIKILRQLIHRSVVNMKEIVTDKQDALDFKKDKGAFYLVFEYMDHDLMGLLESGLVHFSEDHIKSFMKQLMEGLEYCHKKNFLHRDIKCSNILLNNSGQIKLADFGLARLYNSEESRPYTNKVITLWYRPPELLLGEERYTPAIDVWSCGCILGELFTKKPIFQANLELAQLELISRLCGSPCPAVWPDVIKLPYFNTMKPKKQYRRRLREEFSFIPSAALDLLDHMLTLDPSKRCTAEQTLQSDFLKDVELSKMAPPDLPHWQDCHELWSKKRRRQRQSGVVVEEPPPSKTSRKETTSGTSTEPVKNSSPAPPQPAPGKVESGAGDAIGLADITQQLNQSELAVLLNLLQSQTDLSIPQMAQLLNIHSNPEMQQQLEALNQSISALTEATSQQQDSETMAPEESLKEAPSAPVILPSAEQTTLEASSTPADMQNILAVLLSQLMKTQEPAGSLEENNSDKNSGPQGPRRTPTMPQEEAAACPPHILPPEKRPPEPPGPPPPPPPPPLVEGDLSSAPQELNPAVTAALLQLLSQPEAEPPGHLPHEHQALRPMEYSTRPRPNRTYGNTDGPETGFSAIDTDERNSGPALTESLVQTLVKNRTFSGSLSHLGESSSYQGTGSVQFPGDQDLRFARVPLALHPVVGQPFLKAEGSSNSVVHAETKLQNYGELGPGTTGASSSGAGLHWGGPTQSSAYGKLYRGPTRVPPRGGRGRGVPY

[9] = Inhibition of HGK/MINK/TNIK in human HeLa cells lysate pre incubated for 15 mins followed by ATP acyl phosphate probe addition and measured after 10 mins by LC-MS/MS analysis; assay type: subcellular
[10] = Inhibition of MAP3K5/MAP3K6/MAP3K15 in human HeLa cells lysate at 2 uM pre incubated for 15 mins followed by ATP acyl phosphate probe addition and measured after 10 mins by LC-MS/MS analysis relative to control; conditions: 25 min, condition cancer
[11] = biological target: Eukaryotic elongation factor 2 kinase (Homo sapiens, UniProt O00418); assay: Inhibition of EEF2K in human HeLa cells lysate pre incubated for 15 mins followed by ATP acyl phosphate probe addition and measured after 10 mins by LC-MS/MS analysis; assay type: subcellular
[12] = biological target: Serine/threonine-protein kinase MARK1 (Homo sapiens, UniProt Q9P0L2); assay: Inhibition of MARK1 in human HeLa cells lysate pre incubated for 15 mins followed by ADP acyl phosphate probe addition and measured after 10 mins by LC-MS/MS analysis; assay type: subcellular
Serine/threonine-protein kinase MARK1, sequence (Q9P0L2 whole entry): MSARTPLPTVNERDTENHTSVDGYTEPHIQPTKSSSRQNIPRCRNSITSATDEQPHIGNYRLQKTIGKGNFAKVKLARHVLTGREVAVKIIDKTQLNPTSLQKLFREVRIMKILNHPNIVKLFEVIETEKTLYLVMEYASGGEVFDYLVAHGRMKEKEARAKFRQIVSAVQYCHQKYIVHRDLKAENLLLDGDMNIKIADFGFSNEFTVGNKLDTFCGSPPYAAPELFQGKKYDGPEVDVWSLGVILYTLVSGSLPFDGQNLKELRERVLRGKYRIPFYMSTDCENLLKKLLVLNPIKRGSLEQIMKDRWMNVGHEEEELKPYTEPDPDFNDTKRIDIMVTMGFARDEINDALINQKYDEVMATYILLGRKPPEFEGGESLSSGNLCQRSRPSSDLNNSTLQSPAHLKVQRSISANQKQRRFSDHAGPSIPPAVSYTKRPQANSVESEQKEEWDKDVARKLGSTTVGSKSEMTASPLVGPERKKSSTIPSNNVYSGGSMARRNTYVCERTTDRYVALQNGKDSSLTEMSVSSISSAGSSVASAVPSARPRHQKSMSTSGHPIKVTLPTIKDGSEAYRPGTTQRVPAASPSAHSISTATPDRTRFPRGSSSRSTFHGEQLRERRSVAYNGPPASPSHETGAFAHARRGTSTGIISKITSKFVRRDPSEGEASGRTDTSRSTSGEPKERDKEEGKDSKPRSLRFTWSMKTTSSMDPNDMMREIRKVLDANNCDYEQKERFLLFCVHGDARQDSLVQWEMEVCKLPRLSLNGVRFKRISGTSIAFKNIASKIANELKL

[13] = biological target: RAC-alpha serine/threonine-protein kinase (Homo sapiens, UniProt P31749); assay: Inhibition of AKT1 in human HeLa cells lysate at 50 uM pre incubated for 15 mins followed by ATP acyl phosphate probe addition and measured after 10 mins by LC-MS/MS analysis relative to control; assay type: subcellular; conditions: time 25.0 min; procedure, shortened: as §1
[14] = biological target: Tyrosine-protein kinase CSK (Homo sapiens, UniProt P41240); assay: Inhibition of CSK in human HeLa cells lysate at 2 uM pre incubated for 15 mins followed by ADP acyl phosphate probe addition and measured after 10 mins by LC-MS/MS analysis relative to control; assay type: subcellular; conditions: time 25.0 min
Tyrosine-protein kinase CSK, sequence (P41240 2-450 limits assumed): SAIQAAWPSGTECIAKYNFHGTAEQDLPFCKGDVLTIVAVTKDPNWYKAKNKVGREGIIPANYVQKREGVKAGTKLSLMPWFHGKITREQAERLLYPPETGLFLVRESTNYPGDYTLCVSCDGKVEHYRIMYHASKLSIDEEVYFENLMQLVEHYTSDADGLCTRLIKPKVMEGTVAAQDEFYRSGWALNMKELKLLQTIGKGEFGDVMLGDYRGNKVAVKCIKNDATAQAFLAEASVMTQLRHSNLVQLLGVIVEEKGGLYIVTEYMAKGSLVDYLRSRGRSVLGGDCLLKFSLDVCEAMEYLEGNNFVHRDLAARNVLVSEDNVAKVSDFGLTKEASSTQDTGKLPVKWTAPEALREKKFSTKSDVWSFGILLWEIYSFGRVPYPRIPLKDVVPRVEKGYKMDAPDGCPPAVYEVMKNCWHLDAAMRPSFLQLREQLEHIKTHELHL

Molecule CCOc1cc(N2CCC(O)CC2)ccc1Nc1ncc2c(n1)N(C)c1ccccc1C(=O)N2C has an IC50 (eIF-2-alpha kinase GCN2) greater than 50 µM, an inhibition at 10 µM [1] of 18.1% and an IC50 [2] greater than 50 µM. For the same molecule, the IC50 [3] was greater than 50 µM, the inhibition (AMPK alpha1/alpha2) was -0.7% and the inhibition [4] was 0.1%. For the same molecule, the inhibition at 2 µM [5] was 61.7%, the inhibition [6] was 0.7% and the IC50 [7] was greater than 50 µM. For the same molecule, the inhibition (RPS6KA1/RPS6KA2/RPS6KA3) was -2.1%, the inhibition [8] was 5.4% and the IC50 [9] was greater than 50 µM. The inhibition at 2 µM [10] was 2%, the IC50 [11] was greater than 50 µM and the IC50 [12] was greater than 50 µM. It also gave an inhibition [13] of 15.4% and an inhibition [14] of 11.6%.
